For orientation: IC50 means the concentration needed to halve the response being measured. By MIC is commonly meant the lowest concentration found to suppress growth. Low values mean inhibition by little substance, high ones a need for much substance.

Values after ≈ are worked out from the molar mass of the structure shown.

Data set [1] deals with T1, Enoyl-[acyl-carrier-protein] reductase [NADH] (Mycobacterium tuberculosis, UniProt P9WGR1).
T1 sequence (P9WGR1 whole entry): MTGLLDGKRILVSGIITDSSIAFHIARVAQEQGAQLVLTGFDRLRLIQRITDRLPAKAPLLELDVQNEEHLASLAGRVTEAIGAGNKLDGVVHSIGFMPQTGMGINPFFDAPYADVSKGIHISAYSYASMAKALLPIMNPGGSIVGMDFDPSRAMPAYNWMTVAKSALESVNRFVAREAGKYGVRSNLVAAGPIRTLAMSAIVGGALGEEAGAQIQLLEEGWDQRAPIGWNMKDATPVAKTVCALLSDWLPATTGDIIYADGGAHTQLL
Briefly: Inhibition of recombinant Mycobacterium tuberculosis InhA expressed in Escherichia coli […] pLysS using trans-2-decenoyl-N-acetylcysteamine as substrate by spectrophotometric method.

Data set [2] has as its system Mycobacterium tuberculosis. Briefly: Antitubercular activity against Mycobacterium tuberculosis measured after 48 hrs by luminescence based serial dilution method. The format is functional.
Data set [3] has as its system Staphylococcus aureus. Put plainly: Antimicrobial activity against methicillin-sensitive Staphylococcus aureus ATCC 25923 measured after 48 hrs. To be noted: ATCC 25923, 48 h. The format is functional. A digest of the protocol:
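Brucella broth with 10% heat-inactivated horse serum. Inoculum of 1×10^5 bacteria per well, exposed to a range of compound concentrations for 48 h at 37 °C. Read as absorbance at 590 nm, with compound-free wells as control and medium-only wells as blank. Percent growth inhibition was calculated, and the concentration giving 80% inhibition was taken as the MIC.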

For data set [4], the system named is Staphylococcus aureus. Briefly: Antimicrobial activity against […] Staphylococcus aureus ATCC 29213 measured after 48 hrs. To be noted: ATCC 29213, 48 h. It counts as functional. The method, boiled down:
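Brucella broth with 10% heat-inactivated horse serum. Inoculum of 1×10^5 bacteria per well, exposed to a range of compound concentrations at 37 °C for 48 h. Absorbance read at 590 nm. Drug-free wells served as growth control and medium-only wells as blank. MIC is the concentration giving 80% growth inhibition.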

For the next data set, the system named is Pseudomonas aeruginosa. Briefly: Antimicrobial activity against Pseudomonas aeruginosa […] measured after 48 hrs by p-iodonitrotetrazolium violet dye based serial dilution test. It counts as functional.
Data set [5] in a line: Cytotoxicity against HEK293 cells after 48 hrs by MTT assay. The format is cell-based. To be noted: human, read-out: MIC. In general terms: Tetrazolium assays rely on reduction of a dye to a coloured formazan, in cell work by metabolically active cells.
In the next data set the target is DNA gyrase (Escherichia coli, UniProt P0AES4+P0AES6). Put plainly: Inhibition of Escherichia coli DNA gyrase assessed as reduction in enzyme-mediated supercoiling of relaxed pBR322 DNA measured after 60 mins by electrophoresis method. The format is protein-complex assay.
Data set [6] concerns the target T2, 3-oxoacyl-[acyl-carrier-protein] synthase 3 (Escherichia coli, UniProt C3TDZ2).
T2 sequence (C3TDZ2 whole entry): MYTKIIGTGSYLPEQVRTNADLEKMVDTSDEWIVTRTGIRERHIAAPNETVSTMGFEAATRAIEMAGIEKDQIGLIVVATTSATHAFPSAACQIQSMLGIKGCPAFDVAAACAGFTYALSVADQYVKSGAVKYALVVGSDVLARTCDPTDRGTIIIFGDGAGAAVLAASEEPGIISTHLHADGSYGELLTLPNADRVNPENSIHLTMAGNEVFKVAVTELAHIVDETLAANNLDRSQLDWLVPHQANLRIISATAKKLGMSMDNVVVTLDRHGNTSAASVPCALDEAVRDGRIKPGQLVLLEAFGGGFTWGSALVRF
Briefly: Inhibition of Escherichia coli KAS3 expressed in Escherichia coli BL21(DE3).

Turning to `COc1ccc(C(=O)CN2C(=O)/C(=C\c3ccccc3OC)SC2=S)cc1`, in data set [1], the 50% inhibitory concentration (IC50) was 16.8 µM. This compound also registered an MIC in data set [2] of 9.27 µM (≈ 3.7 µg/mL).
The matching figures for `COc1ccccc1/C=C1/SC(=S)N(CC(=O)c2ccccc2)C1=O`: 28.1 µM and 30.4 µM (≈ 11.2 µg/mL).
The matching figures for `CC(=O)Nc1ccc(/C=C2/SC(=S)N(CC(=O)c3ccccc3)C2=O)cc1`: 11.6 µM and 3.18 µM (≈ 1.26 µg/mL).
The matching figures for `O=C(CN1C(=O)/C(=C\c2ccc(F)cc2)SC1=S)c1ccccc1`: 55 µM and 57.4 µM (≈ 20.5 µg/mL).
As for `O=C(CN1C(=O)/C(=C\c2ccc(Cl)cc2)SC1=S)c1ccccc1`, the half-maximal inhibitory concentration (IC50) in data set [1] was found to be 50.1 µM. The compound also gave a minimal inhibitory concentration (MIC) in data set [2] of 48.2 µM (≈ 18 µg/mL).
The corresponding values for `O=C(CN1C(=O)/C(=C\c2ccccc2)SC1=S)c1ccccc1` are 40.2 µM and 32.3 µM (≈ 11 µg/mL).
The corresponding values for `O=C(CN1C(=O)/C(=C\c2ccc([N+](=O)[O-])cc2)SC1=S)c1ccccc1` are 43.5 µM and 36.5 µM (≈ 14 µg/mL).
As for `COc1ccc(/C=C2/SC(=S)N(CC(=O)c3ccccc3)C2=O)cc1`, the 50% inhibitory concentration (IC50) in data set [1] was 8.24 µM. For the same compound, the MIC in data set [2] came to 2.95 µM (≈ 1.09 µg/mL); in the data set with Staphylococcus aureus [3] it was 4.28 µM (≈ 1.58 µg/mL); in the data set with Staphylococcus aureus [4] it was 4.15 µM (≈ 1.53 µg/mL); with Pseudomonas aeruginosa, 4.83 µM (≈ 1.78 µg/mL). For the same compound, in data set [5], the MCC at 48 h came out at 167 µM.
For the compound `O=C(CN1C(=O)/C(=C\c2ccc(Br)cc2)SC1=S)c1ccccc1`, the IC50 in data set [1] was 23.9 µM. In data set [2], this compound displayed a minimum inhibitory concentration (MIC) of 21.1 µM (≈ 8.83 µg/mL).
Regarding `COc1cc(/C=C2/SC(=S)N(CC(=O)c3ccccc3)C2=O)cc(OC)c1OC`, the IC50 in data set [1] is 3.12 µM; on DNA gyrase, above 1000 µM; in data set [6] it was 780 µM. Also, the MIC is 0.38 µM (≈ 0.163 µg/mL) in data set [2], 4.61 µM (≈ 1.98 µg/mL) against Staphylococcus aureus [3], 7.2 µM (≈ 3.09 µg/mL) against Staphylococcus aureus [4] and 5.41 µM (≈ 2.32 µg/mL) with Pseudomonas aeruginosa. For the same compound, the MCC at 48 h in data set [5] was above 200 µM.
Take `COc1ccc(C(=O)CN2C(=O)/C(=C\c3ccccc3Cl)SC2=S)cc1`: the half-maximal inhibitory concentration (IC50) in data set [1] was 15.3 µM. Besides, in data set [2], the MIC was 7.83 µM (≈ 3.16 µg/mL).
For `COc1ccc(C(=O)CN2C(=O)/C(=C\c3ccc(Br)cc3)SC2=S)cc1`, the IC50 in data set [1] amounted to 12.1 µM. In data set [2], this compound yielded a minimal inhibitory concentration (MIC) of 4.04 µM (≈ 1.81 µg/mL).
The matching figures for `O=C(CN1C(=O)/C(=C\c2ccc(O)cc2)SC1=S)c1ccccc1`: 35.3 µM and 33.1 µM (≈ 11.8 µg/mL).
The corresponding values for `O=C(CN1C(=O)/C(=C\c2ccccc2Cl)SC1=S)c1ccccc1` are 25.8 µM and 25.5 µM (≈ 9.53 µg/mL).
The matching figures for `O=C(CN1C(=O)/C(=C\c2cccc(Cl)c2)SC1=S)c1ccccc1`: 47.3 µM and 40.9 µM (≈ 15.3 µg/mL).
Consider `CN(C)c1ccc(/C=C2/SC(=S)N(CC(=O)c3ccccc3)C2=O)cc1`, for which the IC50 in data set [1] was found to be 17.4 µM. In data set [2], this compound returned a minimum inhibitory concentration (MIC) of 12.6 µM (≈ 4.82 µg/mL).
Turning to `COc1ccc(C(=O)CN2C(=O)/C(=C\c3ccc(F)cc3)SC2=S)cc1`, the IC50 in data set [1] worked out at 20.1 µM. The compound further had an MIC in data set [2] of 17.8 µM (≈ 6.9 µg/mL).
The matching figures for `COc1cccc(/C=C2/SC(=S)N(CC(=O)c3ccccc3)C2=O)c1`: 22.6 µM and 20.5 µM (≈ 7.57 µg/mL).
The corresponding values for `Cc1ccc(/C=C2/SC(=S)N(CC(=O)c3ccccc3)C2=O)cc1` are 17.5 µM and 15.1 µM (≈ 5.34 µg/mL).
With `COc1ccc(C(=O)CN2C(=O)/C(=C\c3cccc(Cl)c3)SC2=S)cc1`, the 50% inhibitory concentration (IC50) in data set [1] came to 7.84 µM. Besides, the minimal inhibitory concentration (MIC) in data set [2] turned out to be 2.02 µM (≈ 0.816 µg/mL); against Staphylococcus aureus [3], 2.16 µM (≈ 0.872 µg/mL); with Staphylococcus aureus [4], 3.88 µM (≈ 1.57 µg/mL); in the data set with Pseudomonas aeruginosa it was 5.05 µM (≈ 2.04 µg/mL). For the same compound, the MCC at 48 h in data set [5] was above 200 µM.
With `COc1ccc(C(=O)CN2C(=O)/C(=C\c3cc(OC)c(OC)c(OC)c3)SC2=S)cc1`, the half-inhibitory concentration (IC50) in data set [1] was 2.55 µM; at DNA gyrase, above 1000 µM; in data set [6], 900 µM. Also, the minimum inhibitory concentration (MIC) in data set [2] is 0.29 µM (≈ 0.133 µg/mL); against Staphylococcus aureus [3], 1.24 µM (≈ 0.57 µg/mL); against Staphylococcus aureus [4], 1.54 µM (≈ 0.708 µg/mL); against Pseudomonas aeruginosa, 0.95 µM (≈ 0.437 µg/mL). The MCC at 48 h in data set [5] is above 200 µM.
Turning to `COc1ccc(C(=O)CN2C(=O)/C(=C\c3ccc(C)cc3)SC2=S)cc1`, in data set [1], the 50% inhibitory concentration (IC50) turned out to be 5.02 µM. Further, the MIC is 0.49 µM (≈ 0.188 µg/mL) in data set [2], 6.15 µM (≈ 2.36 µg/mL) in the data set with Staphylococcus aureus [3], 10.2 µM (≈ 3.91 µg/mL) in the data set on Staphylococcus aureus [4] and 8.12 µM (≈ 3.11 µg/mL) in the data set with Pseudomonas aeruginosa. In data set [5], the MCC at 48 h is 195 µM.
As to `COc1ccc(C(=O)CN2C(=O)/C(=C\c3ccc(Cl)cc3)SC2=S)cc1`, in data set [1], the IC50 came to 16.5 µM. In data set [2], this compound registered an MIC of 8.62 µM (≈ 3.48 µg/mL).
The matching figures for `CC(/C=C1\SC(=S)N(CC(=O)O)C1=O)=C\c1ccccc1`: above 200 µM and above 200 µM.
`NNC(=O)c1ccncc1` [ISONIAZID]: the concentration for half-maximal inhibition (IC50) in data set [1] was 8.29 µM; on DNA gyrase, above 1000 µM; in data set [6], above 1000 µM. Further, the minimum inhibitory concentration (MIC) stood at 0.58 µM (≈ 0.0795 µg/mL) in data set [2], 1.26 µM (≈ 0.173 µg/mL) in the data set with Staphylococcus aureus [3], 1.42 µM (≈ 0.195 µg/mL) with Staphylococcus aureus [4] and 2.85 µM (≈ 0.391 µg/mL) against Pseudomonas aeruginosa. For the same compound, the MCC at 48 h in data set [5] was 120 µM.
On to `Oc1cc(Cl)ccc1Oc1ccc(Cl)cc1Cl` [TRICLOSAN], for which the MIC in data set [2] amounted to 8.65 µM (≈ 2.5 µg/mL); with Staphylococcus aureus [3], 0.39 µM (≈ 0.113 µg/mL); in the data set with Staphylococcus aureus [4] it was 0.68 µM (≈ 0.197 µg/mL); against Pseudomonas aeruginosa, 1.25 µM (≈ 0.362 µg/mL). Moreover, the MCC at 48 h in data set [5] amounted to 20.5 µM. Moreover, the concentration for half-maximal inhibition (IC50) on DNA gyrase was above 1000 µM; in data set [6], 850 µM.

(Values after ChEMBL document CHEMBL4480441, “Discovery and development of novel rhodanine derivatives targeting enoyl-acyl carrier protein reductase” (Bioorg Med Chem, 2019).)
